Reference: ChEMBL document CHEMBL3352485 (J Med Chem, 2014)

Experiments:
[1] = tested on: Rattus norvegicus; experiment: Testosterone-suppressive activity in Crl:CD(SD) rat assessed as number of animal with plasma testosterone level below the limit of detection at 0.3 nmol/hr, sc through osmotic pumps measured after 6 days by RIA; assay type: functional
Outline: (§1)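 Peptide was dissolved in distilled water or 50% DMSO as 0.1–2 mM pump solutions and delivered by ALZET osmotic pumps implanted subcutaneously in the back of 9-week-old male Crl:CD(SD) rats (n = 5) under ether. Controls received distilled-water pumps. After 6 days, rats were decapitated and plasma was recovered with aprotinin/EDTA. Testosterone was measured by RIA, and the number of rats below the detection limit (0.04 ng/mL) was counted.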

[2] = Stability of the compound in aqueous solution assessed as residual ratio at pH 3 up to 1 week by HPLC analysis relative to initial level; assay type: physicochemical
Outline: (§2)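 Peptides in aqueous solution at pH 1.2 (JP1, containing 10% acetonitrile), 3, 5 or 7 were kept in the dark at 37 °C for up to 2 weeks. Peptide remaining was quantified from HPLC peak area, with detection at 230–280 nm. The residual ratio (stability index) was expressed relative to the time-0 amount, taken as 100%.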

[3] = Stability of the compound in aqueous solution assessed as residual ratio at pH 3 up to 2 weeks by HPLC analysis relative to initial level; assay type: physicochemical; outline: as §2
[4] = target: T1, KiSS-1 receptor (Rattus norvegicus, UniProt Q924U1); experiment: Displacement of radioligand from rat KISS1R transfected in CHO cells; assay type: cell-based
[5] = Stability of the compound in aqueous solution assessed as residual ratio at pH 7 up to 1 week by HPLC analysis relative to initial level; assay type: physicochemical; outline: as §2
[6] = Stability of the compound in aqueous solution assessed as residual ratio at pH 5 up to 1 week by HPLC analysis relative to initial level; assay type: physicochemical; outline: as §2
[7] = tested on: Rattus norvegicus; experiment: Testosterone-suppressive activity in Crl:CD(SD) rat assessed as number of animal with plasma testosterone level below the limit of detection at 0.1 nmol/hr, sc through osmotic pumps measured after 6 days by RIA; assay type: functional; outline: as §1
[8] = tested on: Rattus norvegicus; experiment: Testosterone-suppressive activity in Crl:CD(SD) rat assessed as number of animal with plasma testosterone level below the limit of detection at 0.5 nmol/hr, sc through osmotic pumps measured after 6 days by RIA; assay type: functional; outline: as §1
[9] = Stability of the compound in aqueous solution assessed as residual ratio at pH 5 up to 2 weeks by HPLC analysis relative to initial level; assay type: physicochemical; outline: as §2
[10] = Stability of the compound in aqueous solution assessed as residual ratio at pH 7 up to 2 weeks by HPLC analysis relative to initial level; assay type: physicochemical; outline: as §2
[11] = target: T2, KiSS-1 receptor (Homo sapiens, UniProt Q969F8); experiment: Displacement of radioligand from human KISS1R transfected in CHO cells; assay type: cell-based
Outline: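 Binding used membrane fractions prepared from CHO cells expressing recombinant human KISS1R.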

[12] = target: T1, KiSS-1 receptor; experiment: Agonist activity at rat KISS1R transfected in CHO cells assessed as intracellular calcium flux after 24 hrs by functional FLIPR assay; assay type: cell-based
[13] = target: T2, KiSS-1 receptor; experiment: Agonist activity at human KISS1R transfected in CHO cells assessed as intracellular calcium flux after 24 hrs by functional FLIPR assay; assay type: cell-based
Outline: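 CHO cells stably expressing human KISS1R were seeded at 15 000 cells/mL, cultured 24 h, then loaded with fluo-3 for 1 h at 37 °C in HBSS/HEPES (pH 7.4) with probenecid and FBS. Cells were washed in HBSS with 2.5 mM probenecid. Peptides came from 1 mM DMSO stocks diluted in buffer containing probenecid, 0.2% BSA and 0.1% CHAPS. Fluorescence was recorded on FLIPR for 3 min; peak counts over 0–180 s gave agonist activity.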

[14] = Stability of the compound in aqueous solution (JP1) assessed as residual ratio at pH 1.2 up to 1 week by HPLC analysis relative to initial level; assay type: physicochemical; outline: as §2
[15] = Stability of the compound in aqueous solution (JP1) assessed as residual ratio at pH 1.2 up to 2 weeks by HPLC analysis relative to initial level; assay type: physicochemical; outline: as §2
[16] = tested on: Rattus norvegicus; experiment: Testosterone-suppressive activity in Crl:CD(SD) rat assessed as number of animal with plasma testosterone level below the limit of detection at 2 nmol/hr, sc through osmotic pumps measured after 6 days by RIA; assay type: functional; outline: as §1

T1 sequence (Q924U1 whole entry): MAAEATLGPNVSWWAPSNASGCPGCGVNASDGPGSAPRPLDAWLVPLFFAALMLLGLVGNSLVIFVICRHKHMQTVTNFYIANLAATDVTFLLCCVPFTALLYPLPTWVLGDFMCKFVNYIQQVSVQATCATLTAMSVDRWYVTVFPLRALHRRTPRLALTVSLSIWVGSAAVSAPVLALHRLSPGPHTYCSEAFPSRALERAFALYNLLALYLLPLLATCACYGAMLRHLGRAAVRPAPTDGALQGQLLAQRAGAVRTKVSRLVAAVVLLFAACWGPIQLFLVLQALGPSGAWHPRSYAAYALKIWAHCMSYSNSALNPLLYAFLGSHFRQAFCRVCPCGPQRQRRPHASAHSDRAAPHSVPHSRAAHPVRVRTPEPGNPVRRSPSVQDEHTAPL
T2 sequence (Q969F8 whole entry): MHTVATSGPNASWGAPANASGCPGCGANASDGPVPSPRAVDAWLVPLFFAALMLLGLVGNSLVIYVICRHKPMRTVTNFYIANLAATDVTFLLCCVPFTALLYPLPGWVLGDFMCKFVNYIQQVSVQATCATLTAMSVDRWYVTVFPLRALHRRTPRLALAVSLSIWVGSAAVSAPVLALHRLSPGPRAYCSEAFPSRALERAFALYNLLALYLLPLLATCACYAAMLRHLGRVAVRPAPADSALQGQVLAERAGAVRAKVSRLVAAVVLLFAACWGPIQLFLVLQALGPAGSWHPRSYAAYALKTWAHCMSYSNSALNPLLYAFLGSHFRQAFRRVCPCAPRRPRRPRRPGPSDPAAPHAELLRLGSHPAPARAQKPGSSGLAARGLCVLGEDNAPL

Row | Compound | Ki [4] [nM] | Activity [8] [%] | Ki [11] [nM] | EC50 [12] [nM] | EC50 [13] [nM] | Activity [16] [%] | further results
1 | CNC(=N)NCCC[C@H](NC(=O)[C@H](CC(C)C)NC(=O)NNC(=O)[C@H](Cc1ccccc1)NC(=O)[C@H](CO)NC(=O)[C@H](CC(N)=O)NC(=O)[C@@H](Cc1c[nH]c2ccccc12)NC(=O)[C@H](N)Cc1ccc(O)cc1)C(=O)N[C@@H](Cc1c[nH]c2ccccc12)C(N)=O | 0.077 | 80 | 0.037 | 2.3 | 0.51 |  | Activity [1]: 40%; remaining at 168 h [2]: 98.2%; remaining at 336 h [3]: 97.1%; remaining at 168 h [5]: 56.5%; remaining at 168 h [6]: 96%; Activity [7]: 0 rats (n = 5); remaining at 336 h [9]: 90.8%; remaining at 336 h [10]: 28%; remaining at 168 h [14]: 60.8%; remaining at 336 h [15]: 33.4%
2 | CNC(=N)NCCC[C@H](NC(=O)[C@H](CC(C)C)NC(=O)NNC(=O)[C@H](Cc1ccccc1)NC(=O)[C@H](CO)NC(=O)[C@H](C)NC(=O)[C@@H](Cc1ccncc1)NC(=O)[C@H](N)Cc1ccc(O)cc1)C(=O)N[C@@H](Cc1c[nH]c2ccccc12)C(N)=O | 3.6 |  | 0.2 | 9.3 | 0.7 | 0 | 
3 | CNC(=N)NCCC[C@H](NC(=O)[C@H](CC(C)C)NC(=O)NNC(=O)[C@H](Cc1ccccc1)NC(=O)[C@@H](NC(=O)[C@H](CC(N)=O)NC(=O)[C@@H](Cc1c[nH]c2ccccc12)NC(=O)[C@@H](Cc1ccc(O)cc1)NC(=O)C1CC1)[C@@H](C)O)C(=O)N[C@@H](Cc1c[nH]c2ccccc12)C(N)=O | 0.087 |  | 0.034 | 4.2 | 0.82 |  | 
4 | CNC(=N)NCCC[C@H](NC(=O)[C@H](CC(C)C)NC(=O)NNC(=O)[C@H](Cc1ccccc1)NC(=O)[C@@H]1CCCN1C(=O)[C@H](CC(N)=O)NC(=O)[C@@H](Cc1ccncc1)NC(=O)[C@H](N)Cc1ccc(O)cc1)C(=O)N[C@@H](Cc1c[nH]c2ccccc12)C(N)=O |  | 20 | 0.096 | 13 | 1.2 |  | 
5 | CNC(=N)NCCC[C@H](NC(=O)[C@H](CC(C)C)NC(=O)NNC(=O)[C@H](Cc1ccccc1)NC(=O)[C@@H](NC(=O)[C@H](CC(N)=O)NC(=O)[C@@H](Cc1ccncc1)NC(=O)[C@H](N)Cc1ccc(O)cc1)C(C)C)C(=O)N[C@@H](Cc1c[nH]c2ccccc12)C(N)=O |  | 0 | 0.052 | 12 | 1.8 | 80 | 
6 | CNC(=N)NCCC[C@H](NC(=O)[C@H](CC(C)C)NC(=O)NNC(=O)[C@H](Cc1ccccc1)NC(=O)[C@@H]1CC(O)CN1C(=O)[C@H](CC(N)=O)NC(=O)[C@@H](Cc1ccncc1)NC(=O)[C@H](N)Cc1ccc(O)cc1)C(=O)N[C@@H](Cc1c[nH]c2ccccc12)C(N)=O (some centres undefined) |  |  |  | 95 | 2.8 |  | 
7 | CC[C@H](NC(=O)[C@@H](Cc1c[nH]c2ccccc12)NC(=O)[C@H](N)Cc1ccc(O)cc1)C(=O)N[C@@H](CO)C(=O)N[C@@H](Cc1ccccc1)C(=O)NNC(=O)N[C@@H](CC(C)C)C(=O)N[C@@H](CCCNC(=N)NC)C(=O)N[C@@H](Cc1c[nH]c2ccccc12)C(N)=O | 0.83 |  | 0.12 | 2.8 | 0.64 | 0 | 
8 | CNC(=N)NCCC[C@H](NC(=O)[C@H](CC(C)C)NC(=O)NNC(=O)[C@H](Cc1ccccc1)NC(=O)[C@@H](NC(=O)[C@H](CC(N)=O)NC(=O)[C@@H](Cc1ccncc1)NC(=O)[C@H](N)Cc1ccc(O)cc1)c1ccccc1)C(=O)N[C@@H](Cc1c[nH]c2ccccc12)C(N)=O |  |  |  | 110 | 4.4 |  | 
9 | CNC(=N)NCCC[C@H](NC(=O)[C@H](CC(C)C)NC(=O)NNC(=O)[C@H](Cc1ccccc1)NC(=O)[C@H](CO)NC(=O)[C@H](C)NC(=O)[C@@H](Cc1c[nH]c2ccccc12)NC(=O)[C@H](N)Cc1ccc(O)cc1)C(=O)N[C@@H](Cc1c[nH]c2ccccc12)C(N)=O |  |  |  | 6.8 | 0.49 |  | 
